Results: ChEMBL document CHEMBL1124624, “Synthesis and biological evaluation of 4,6-diethyl-1,3,4,5-tetrahydropyrano[4,3-b]indole-4-acetic acid, an isomer of etodolac” (J Med Chem, 1989)

How the values were obtained:
[1] = In vitro inhibition of prostaglandin E2 production in cultured chondrocytes; format: functional, cell-based
How it was run: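 Cultured chondrocytes were exposed to compound at neutral pH over a short incubation period. Prostaglandin E2 production was measured, and inhibitory potency is given as an IC50.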

Rattus norvegicus = experiment: Antiinflammatory activity of the perorally administered compound assessed in adjuvant arthritis assay in rat; format: functional; details: po
How it was run: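 Rats given test compound by mouth in the curative (established-disease) adjuvant arthritis/edema model. Inhibition of paw edema was scored, and potency is given as an ED50 in mg/kg.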

| SMILES | IC50 [1] | ED50 (Rattus norvegicus) |
| --- | --- | --- |
| CCC1(CC(=O)O)SCCc2c1[nH]c1ccccc21 (configuration not stated) | 300 nM | > 25 mg/kg |
| CCC1(CC(=O)O)OCCc2c1[nH]c1ccccc21 (configuration not stated) | 100 nM | 6.8 mg/kg |
| CCc1cccc2c3c([nH]c12)C(CC)(CC(=O)O)CCCC3 (configuration not stated) | – | > 50 mg/kg |
| CCc1cccc2c3c([nH]c12)C(CC)(CC(=O)O)OCC3 (configuration not stated) [ETODOLAC] | 23 nM | 0.7 mg/kg |
| CCc1cccc2c3c([nH]c12)C(CC)(CC(=O)O)COC3 (configuration not stated) | 50 nM | 3 mg/kg |
| CCc1cccc2c3c([nH]c12)C(CC)(CC(=O)O)CCC3 (configuration not stated) | 20 nM | 1.9 mg/kg |
| CCc1cccc2c3c([nH]c12)C(CC)(CC(=O)O)CC3 (configuration not stated) | – | 6.2 mg/kg |
